Results: ChEMBL document CHEMBL2177028, “Insights into the structural determinants required for high-affinity binding of chiral cyclopropane-containing ligands to α4β2-nicotinic acetylcholine receptors: an integrated approach to behaviorally active nicotinic ligands” (J Med Chem, 2012)
Activity calls are given as the source filed them. The rule behind the calls is not given here.

Columns and labels:
[1] = biological target: T1, Neuronal acetylcholine receptor; alpha4/beta2 (Homo sapiens, UniProt P17787+P43681); experiment: Antagonist activity at high sensitivity and low sensitivity alpha4beta2-nAChR expressed in human SH-EP1 cells assessed as inhibition of carbamylcholine-induced stimulation effect measured after 10 mins carbamylcholine challenge by 86Rb+ ion flux assay; type: functional, cell-based
T1 sequence (P17787 whole entry): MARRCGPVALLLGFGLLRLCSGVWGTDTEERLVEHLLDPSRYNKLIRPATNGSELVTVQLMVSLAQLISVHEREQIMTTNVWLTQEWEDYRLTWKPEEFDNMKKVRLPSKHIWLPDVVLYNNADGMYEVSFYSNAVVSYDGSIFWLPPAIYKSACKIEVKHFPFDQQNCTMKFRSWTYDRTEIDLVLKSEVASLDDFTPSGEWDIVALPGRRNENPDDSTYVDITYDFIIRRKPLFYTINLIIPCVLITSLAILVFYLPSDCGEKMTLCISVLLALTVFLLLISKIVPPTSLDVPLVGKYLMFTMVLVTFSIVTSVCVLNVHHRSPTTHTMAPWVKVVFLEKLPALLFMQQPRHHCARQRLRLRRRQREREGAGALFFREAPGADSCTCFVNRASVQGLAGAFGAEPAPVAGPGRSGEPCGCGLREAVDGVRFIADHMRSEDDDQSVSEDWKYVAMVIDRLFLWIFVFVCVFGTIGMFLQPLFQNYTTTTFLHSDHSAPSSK
T1 sequence (P43681 whole entry): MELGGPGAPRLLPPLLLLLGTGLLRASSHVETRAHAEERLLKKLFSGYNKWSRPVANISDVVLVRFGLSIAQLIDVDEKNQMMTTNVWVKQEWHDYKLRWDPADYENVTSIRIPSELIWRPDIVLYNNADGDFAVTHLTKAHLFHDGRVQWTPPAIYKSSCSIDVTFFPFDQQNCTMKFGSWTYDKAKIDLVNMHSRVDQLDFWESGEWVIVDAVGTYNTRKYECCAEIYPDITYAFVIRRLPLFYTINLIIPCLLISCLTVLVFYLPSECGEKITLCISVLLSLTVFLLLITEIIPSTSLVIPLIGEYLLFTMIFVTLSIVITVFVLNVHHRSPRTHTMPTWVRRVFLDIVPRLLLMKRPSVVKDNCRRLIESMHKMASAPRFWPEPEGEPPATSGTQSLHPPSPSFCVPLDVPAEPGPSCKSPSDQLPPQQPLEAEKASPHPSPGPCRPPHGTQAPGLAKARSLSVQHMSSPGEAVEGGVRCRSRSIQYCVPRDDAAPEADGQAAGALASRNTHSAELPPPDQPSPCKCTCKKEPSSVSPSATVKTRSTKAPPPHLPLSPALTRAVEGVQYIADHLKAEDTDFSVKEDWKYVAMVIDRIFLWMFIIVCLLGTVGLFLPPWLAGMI
Summary of the method: (§1)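 Receptor inactivation measured by 86Rb+ efflux after 10 min pre-exposure to test ligand, followed by carbamylcholine challenge. Cells: SH-EP1 (human α4β2), SH-SY5Y (α3β4*), TE671/RD (α1β1γδ).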

[2] = biological target: T1, Neuronal acetylcholine receptor; alpha4/beta2; experiment: Agonist activity at high sensitivity and low sensitivity alpha4beta2-nAChR expressed in human SH-EP1 cells by 86Rb+ ion flux assay; type: functional, cell-based
Summary of the method: (§2)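 86Rb+ efflux through human α4β2-nAChR (mixed high- and low-sensitivity forms) heterologously expressed in SH-EP1 cells. Agonist efficacy expressed as percent of the response to a maximally efficacious concentration of the full agonist carbamylcholine, with high- and low-sensitivity α4β2 responses reported separately.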

[3] = biological target: T1, Neuronal acetylcholine receptor; alpha4/beta2; experiment: Agonist activity at low sensitivity alpha4beta2-nAChR expressed in human SH-EP1 cells by 86Rb+ ion flux assay relative to carbamylcholine; type: functional, cell-based; summary of the method: as §2
[4] = biological target: Neuronal acetylcholine receptor; alpha4/beta2 (Rattus norvegicus, UniProt P09483+P12390); experiment: Displacement of [3H]epibatidine from rat alpha4beta2-nAChRs after 4 hrs by scintillation counting; type: protein-complex assay
Neuronal acetylcholine receptor; alpha4/beta2 (Rattus norvegicus, UniProt P09483+P12390), sequence (P09483 whole entry): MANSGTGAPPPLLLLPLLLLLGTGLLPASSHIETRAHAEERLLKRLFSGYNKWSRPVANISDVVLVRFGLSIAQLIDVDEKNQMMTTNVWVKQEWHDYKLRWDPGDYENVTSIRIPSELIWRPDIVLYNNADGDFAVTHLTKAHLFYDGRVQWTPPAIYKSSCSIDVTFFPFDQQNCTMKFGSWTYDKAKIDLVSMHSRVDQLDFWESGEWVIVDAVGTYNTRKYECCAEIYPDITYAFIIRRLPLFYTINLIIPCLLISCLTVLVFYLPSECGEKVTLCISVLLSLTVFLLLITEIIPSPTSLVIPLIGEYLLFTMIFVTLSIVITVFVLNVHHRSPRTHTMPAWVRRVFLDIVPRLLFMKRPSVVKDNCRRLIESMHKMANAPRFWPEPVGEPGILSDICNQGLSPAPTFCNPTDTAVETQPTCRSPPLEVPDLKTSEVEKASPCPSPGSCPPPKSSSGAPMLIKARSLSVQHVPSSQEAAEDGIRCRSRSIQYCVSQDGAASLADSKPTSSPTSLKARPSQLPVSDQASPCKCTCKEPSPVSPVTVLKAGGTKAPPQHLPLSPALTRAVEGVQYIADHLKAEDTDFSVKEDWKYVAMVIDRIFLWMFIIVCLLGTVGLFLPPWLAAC
Neuronal acetylcholine receptor; alpha4/beta2 (Rattus norvegicus, UniProt P09483+P12390), sequence (P12390 whole entry): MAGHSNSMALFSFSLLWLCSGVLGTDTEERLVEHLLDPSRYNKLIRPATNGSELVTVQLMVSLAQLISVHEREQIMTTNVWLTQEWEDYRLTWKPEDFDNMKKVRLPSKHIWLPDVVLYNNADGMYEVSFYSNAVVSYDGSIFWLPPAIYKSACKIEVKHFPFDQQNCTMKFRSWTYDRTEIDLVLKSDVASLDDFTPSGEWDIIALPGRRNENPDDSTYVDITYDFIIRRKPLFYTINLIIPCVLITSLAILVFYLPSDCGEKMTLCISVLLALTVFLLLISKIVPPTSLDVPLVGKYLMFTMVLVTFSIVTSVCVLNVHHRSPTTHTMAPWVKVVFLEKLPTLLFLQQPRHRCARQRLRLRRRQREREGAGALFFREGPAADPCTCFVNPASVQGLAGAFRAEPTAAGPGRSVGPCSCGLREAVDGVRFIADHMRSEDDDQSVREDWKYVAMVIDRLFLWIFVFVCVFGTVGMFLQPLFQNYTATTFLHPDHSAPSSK
Summary of the method: (§3)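 [3H]epibatidine competition binding at heterologously expressed rat nAChR subtypes, run per the PDSP protocol. Native α4β2* receptors were prepared from rat forebrain. Ki values determined.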

SH-SY5Y [5] = experiment: Antagonist activity at high sensitivity and low sensitivity alpha3beta4*-nAChR expressed in human SH-SY5Y cells assessed as inhibition of carbamylcholine-induced stimulation effect measured after 10 mins carbamylcholine challenge by 86Rb+ ion flux assay; type: functional, cell-based; summary of the method: as §1
Mus musculus [6] = experiment: Antidepressant activity in mouse assessed as immobility time at 3 mg/kg, ip after 30 mins by mouse forced swim test; type: functional, organism-based; design: dose 3 mg/kg
Summary of the method: (§4)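 Mouse forced swim test: mice placed in a beaker of water and time spent passively floating (immobility) recorded. Compounds given intraperitoneally or orally; sertraline 20 mg/kg served as positive control.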

Mus musculus [7] = experiment: Antidepressant-like effect in mouse assessed as behavioral changes at 5 to 10 mg/kg, ip dosed 15 mins before testing by SmartCube system; type: functional, organism-based
Summary of the method: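 SmartCube automated mouse behavioural profiling. Drug injected 15 min before the session, during which multiple challenges were presented; at least 12 mice per group. Video processed by computer vision to extract over 2000 measures (frequency and duration of states such as grooming and rearing), compared with vehicle signature.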

[8] = biological target: Neuronal acetylcholine receptor; alpha3/beta4 (Rattus norvegicus, UniProt P04757+P12392); experiment: Displacement of [3H]epibatidine from rat alpha3beta4-nAChRs after 4 hrs by scintillation counting; type: protein-complex assay; summary of the method: as §3
Neuronal acetylcholine receptor; alpha3/beta4, sequence (P04757 whole entry): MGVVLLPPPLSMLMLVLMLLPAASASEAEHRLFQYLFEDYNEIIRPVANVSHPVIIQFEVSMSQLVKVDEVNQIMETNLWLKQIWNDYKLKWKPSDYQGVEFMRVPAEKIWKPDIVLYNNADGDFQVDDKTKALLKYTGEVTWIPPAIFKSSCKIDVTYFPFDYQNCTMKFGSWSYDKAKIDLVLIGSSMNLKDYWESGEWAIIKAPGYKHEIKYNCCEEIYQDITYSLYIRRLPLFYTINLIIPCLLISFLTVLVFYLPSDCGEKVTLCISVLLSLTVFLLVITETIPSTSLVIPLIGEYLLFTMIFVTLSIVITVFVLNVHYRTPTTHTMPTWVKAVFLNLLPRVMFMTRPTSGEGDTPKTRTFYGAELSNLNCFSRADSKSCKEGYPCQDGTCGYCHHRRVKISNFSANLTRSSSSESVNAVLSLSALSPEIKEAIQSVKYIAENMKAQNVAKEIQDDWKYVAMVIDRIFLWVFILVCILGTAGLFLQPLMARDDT
Neuronal acetylcholine receptor; alpha3/beta4, sequence (P12392 whole entry): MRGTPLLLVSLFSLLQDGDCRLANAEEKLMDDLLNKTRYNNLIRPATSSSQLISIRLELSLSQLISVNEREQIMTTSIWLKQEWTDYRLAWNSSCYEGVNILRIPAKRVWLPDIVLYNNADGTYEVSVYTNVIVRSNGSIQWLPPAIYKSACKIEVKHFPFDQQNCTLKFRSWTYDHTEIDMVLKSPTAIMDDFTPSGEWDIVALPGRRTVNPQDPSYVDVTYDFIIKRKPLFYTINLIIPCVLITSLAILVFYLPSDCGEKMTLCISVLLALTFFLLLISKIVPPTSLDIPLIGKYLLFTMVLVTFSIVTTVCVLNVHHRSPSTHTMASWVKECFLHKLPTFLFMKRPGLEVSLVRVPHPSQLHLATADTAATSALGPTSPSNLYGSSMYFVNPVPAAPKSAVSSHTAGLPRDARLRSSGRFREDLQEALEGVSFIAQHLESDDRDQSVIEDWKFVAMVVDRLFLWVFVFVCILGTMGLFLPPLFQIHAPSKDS

[9] = biological target: Neuronal acetylcholine receptor; alpha2/beta4 (Rattus norvegicus, UniProt P12389+P12392); experiment: Displacement of [3H]epibatidine from rat alpha2beta4-nAChRs after 4 hrs by scintillation counting; type: protein-complex assay; summary of the method: as §3
Neuronal acetylcholine receptor; alpha2/beta4, sequence (P12389 whole entry): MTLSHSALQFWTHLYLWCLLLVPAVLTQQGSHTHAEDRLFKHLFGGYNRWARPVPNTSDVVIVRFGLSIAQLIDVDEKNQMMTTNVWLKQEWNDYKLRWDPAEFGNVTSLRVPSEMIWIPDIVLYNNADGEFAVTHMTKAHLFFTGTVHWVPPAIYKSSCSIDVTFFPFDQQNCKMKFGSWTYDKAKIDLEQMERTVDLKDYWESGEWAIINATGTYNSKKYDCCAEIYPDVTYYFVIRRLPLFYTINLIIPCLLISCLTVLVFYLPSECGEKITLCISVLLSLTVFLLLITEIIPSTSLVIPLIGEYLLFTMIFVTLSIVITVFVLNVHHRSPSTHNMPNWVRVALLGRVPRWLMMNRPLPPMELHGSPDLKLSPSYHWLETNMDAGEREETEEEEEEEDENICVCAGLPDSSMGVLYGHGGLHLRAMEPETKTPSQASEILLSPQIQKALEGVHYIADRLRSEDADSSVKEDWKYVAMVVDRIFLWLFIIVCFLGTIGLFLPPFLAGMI
Neuronal acetylcholine receptor; alpha2/beta4, sequence (P12392 whole entry): as the sequence (P12392 whole entry) above

Mus musculus [10] = experiment: Antidepressant activity in mouse assessed as immobility time at 10 mg/kg, ip after 30 mins by mouse forced swim test; type: functional, organism-based; design: dose 10 mg/kg; summary of the method: as §4
[11] = biological target: T2, Acetylcholine receptor; alpha1/beta1/delta/gamma (Homo sapiens) (UniProt P02708+P07510+P11230+Q07001); experiment: Antagonist activity at high sensitivity and low sensitivity alpha1beta1gammadelta-nAChR expressed in human TE671/RD cells assessed as inhibition of carbamylcholine-induced stimulation effect measured after 10 mins carbamylcholine challenge by 86Rb+ ion flux assay; type: functional, cell-based; summary of the method: as §1
[12] = Displacement of [3H]epibatidine from rat alpha4beta2*-nAChRs after 4 hrs by scintillation counting; summary of the method: as §3
[13] = biological target: Neuronal acetylcholine receptor; alpha2/beta2 (Rattus norvegicus, UniProt P12389+P12390); experiment: Displacement of [3H]epibatidine from rat alpha2beta2-nAChRs after 4 hrs by scintillation counting; type: protein-complex assay; summary of the method: as §3
Neuronal acetylcholine receptor; alpha2/beta2, sequence (P12389 whole entry): as the sequence (P12389 whole entry) above
Neuronal acetylcholine receptor; alpha2/beta2, sequence (P12390 whole entry): as the sequence (P12390 whole entry) above

[14] = biological target: Neuronal acetylcholine receptor; alpha3/beta2 (Rattus norvegicus, UniProt P04757+P12390); experiment: Displacement of [3H]epibatidine from rat alpha3beta2-nAChRs after 4 hrs by scintillation counting; type: protein-complex assay; summary of the method: as §3
Neuronal acetylcholine receptor; alpha3/beta2, sequence (P04757 whole entry): as the sequence (P04757 whole entry) above
Neuronal acetylcholine receptor; alpha3/beta2, sequence (P12390 whole entry): as the sequence (P12390 whole entry) above

[15] = biological target: T1, Neuronal acetylcholine receptor; alpha4/beta2; experiment: Antagonist activity at high sensitivity and low sensitivity alpha4beta2-nAChR expressed in human SH-EP1 cells assessed as inhibition of carbamylcholine-induced stimulation effect measured after 10 mins carbamylcholine challenge by 86Rb+ ion flux assay relative to control; type: functional, cell-based; summary of the method: as §1
[16] = biological target: T2, Acetylcholine receptor; alpha1/beta1/delta/gamma (Homo sapiens); experiment: Agonist activity at high sensitivity and low sensitivity alpha1beta1gammadelta-nAChR expressed in human TE671/RD cells by 86Rb+ ion flux assay; type: functional, cell-based
[17] = biological target: T1, Neuronal acetylcholine receptor; alpha4/beta2; experiment: Agonist activity at high sensitivity alpha4beta2-nAChR expressed in human SH-EP1 cells by 86Rb+ ion flux assay relative to carbamylcholine; type: functional, cell-based; summary of the method: as §2
[18] = biological target: Neuronal acetylcholine receptor; alpha4/beta4 (Rattus norvegicus, UniProt P09483+P12392); experiment: Displacement of [3H]epibatidine from rat alpha4beta4-nAChRs after 4 hrs by scintillation counting; type: protein-complex assay; summary of the method: as §3
Neuronal acetylcholine receptor; alpha4/beta4, sequence (P09483 whole entry): as the sequence (P09483 whole entry) above
Neuronal acetylcholine receptor; alpha4/beta4, sequence (P12392 whole entry): as the sequence (P12392 whole entry) above

SH-SY5Y [19] = experiment: Agonist activity at high sensitivity and low sensitivity alpha3beta4*-nAChR expressed in human SH-SY5Y cells by 86Rb+ ion flux assay; type: functional, cell-based
[20] = Selectivity index, ratio of Ki for Aplysia californica AChBP to Ki for Lymnaea stagnalis AChBP
[21] = biological target: T3, Soluble acetylcholine receptor (Aplysia californica, UniProt Q8WSF8); experiment: Displacement of [3H]epibatidine from Aplysia californica AChBP
T3 sequence (Q8WSF8 whole entry): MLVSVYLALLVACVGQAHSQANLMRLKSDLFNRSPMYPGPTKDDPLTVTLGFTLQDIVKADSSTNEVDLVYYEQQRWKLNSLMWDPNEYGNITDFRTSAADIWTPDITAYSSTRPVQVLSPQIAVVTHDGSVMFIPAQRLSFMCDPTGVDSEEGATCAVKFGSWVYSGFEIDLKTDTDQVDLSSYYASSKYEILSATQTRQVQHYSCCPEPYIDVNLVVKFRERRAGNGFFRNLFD
Summary of the method: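 Competition against [3H]epibatidine at acetylcholine binding proteins (Ac- and Ct-AChBP), giving Ki values. Procedure follows the PDSP assay protocol book.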

Rattus norvegicus = species on record: Rattus norvegicus; experiment: Selectivity index, ratio of Ki for rat alpha3beta4 nAChR to Ki for rat alpha4beta2-nAChR; summary of the method: as §3
[22] = Metabolic stability in mouse liver microsomes assessed as unchanged compound level at 2 uM measured after 1 hr; type: ADME, Microsome; settings: read-out: Stability
Summary of the method: (§5)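 Compound incubated with mouse, rat, dog or human liver microsomes at a starting concentration of 2 μM for 1 h. Percent of parent remaining unchanged determined.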

[23] = Metabolic stability in human liver microsomes assessed as unchanged compound level at 2 uM measured after 1 hr; type: ADME, Microsome; settings: read-out: Stability; summary of the method: as §5
Mus musculus [24] = experiment: Antidepressant activity in mouse assessed as immobility time at 3 to 30 mg/kg, po after 30 mins by mouse forced swim test; type: functional, organism-based; summary of the method: as §4
Mus musculus [25] = experiment: Antidepressant activity in mouse assessed as immobility time at 3 mg/kg, po after 30 mins by mouse forced swim test; type: functional, organism-based; design: dose 3 mg/kg; summary of the method: as §4
[26] = Metabolic stability in dog liver microsomes assessed as unchanged compound level at 2 uM measured after 1 hr; type: ADME, Canis lupus familiaris, Microsome; settings: read-out: Stability; summary of the method: as §5
[27] = Metabolic stability in rat liver microsomes assessed as unchanged compound level at 2 uM measured after 1 hr; type: ADME, Microsome; settings: read-out: Stability; summary of the method: as §5

In the case of `CC[C@H]1C[C@@H]1c1cncc(OC[C@@H]2CCN2)c1`, the IC50 [1] is reported as 22.2 nM, the EC50 [2] is reported as 19.1 nM and the Activity [3] is reported as “inactive”. The Ki [4] was 0.4 nM, the inhibition (SH-SY5Y [5]) was “inactive” and the Activity (Mus musculus [6]) was “inactive”. The Activity (Mus musculus [7]) was “Active”, the Ki [8] was 852 nM and the Ki [9] was 41.8 nM. The Activity (Mus musculus [10]) was “inactive”, the inhibition [11] was “inactive” and the Ki [12] was 1.2 nM. The Ki [13] was 0.4 nM, the Ki [14] was 10.3 nM and the Efficacy [15] was 87%. For the same molecule, the Activity [16] was “inactive”, the Efficacy [17] was 68% and the Ki [18] was 14.8 nM. The Activity (SH-SY5Y [19]) was “inactive”.
For `CNC(=O)OCC[C@H]1C[C@@H]1c1cncc(OC[C@@H]2CCN2)c1`, the Activity (Mus musculus [7]) was “Active”, the Ratio Ki [20] was 80 and the Ki [21] was 1930 nM.
Molecule `FC(F)C[C@H]1C[C@@H]1c1cncc(OC[C@@H]2CCN2)c1` has an IC50 [1] of 8.6 nM, an EC50 [2] of 8.8 nM and a Ratio Ki (Rattus norvegicus) of over 16000. For the same molecule, the Activity [3] was “inactive”, the Ki [4] was 0.1 nM and the inhibition (SH-SY5Y [5]) was “inactive”. The Activity (Mus musculus [6]) was “inactive”, the Activity (Mus musculus [7]) was “Active” and the Ki [8] was 1980 nM. The Ki [9] was 85.4 nM, the Activity (Mus musculus [10]) was “inactive” and the inhibition [11] was “inactive”. The Ki [12] was 0.8 nM, the Ki [13] was 0.3 nM and the Ki [14] was 6.9 nM. For the same molecule, the Efficacy [15] was 86%, the Activity [16] was “inactive” and the Efficacy [17] was 75%. For the same molecule, the Ki [18] was 23 nM and the Activity (SH-SY5Y [19]) was “inactive”.
In the case of `OCC[C@H]1C[C@@H]1c1cncc(OC[C@@H]2CCN2)c1`, the Activity (Mus musculus [7]) is reported as “Active”, the Ratio Ki [20] is reported as 80 and the Ki [21] is reported as 979 nM.
In the case of `FCC[C@H]1C[C@@H]1c1cncc(OC[C@@H]2CCN2)c1`, the IC50 [1] is reported as 10.2 nM, the remaining at 1 h, 2 µM [22] is reported as at least 98% and the EC50 [2] is reported as 11.3 nM. For the same molecule, the Ratio Ki (Rattus norvegicus) was over 16000, the Activity [3] was “inactive” and the Ki [4] was 0.2 nM. For the same molecule, the inhibition (SH-SY5Y [5]) was “inactive”, the Activity (Mus musculus [6]) was “Active” and the Activity (Mus musculus [7]) was “Active”. The Ki [8] was 3220 nM, the Ki [9] was 138 nM and the remaining at 1 h, 2 µM [23] was at least 98%. The Activity (Mus musculus [10]) was “Active”, the inhibition [11] was “inactive” and the Ki [12] was 0.9 nM. The Ki [13] was 0.4 nM, the Ki [14] was 6.1 nM and the Activity (Mus musculus [24]) was “Active”. For the same molecule, the Activity (Mus musculus [25]) was “Active”, the Efficacy [15] was 81% and the Activity [16] was “inactive”. It also gave a remaining at 1 h, 2 µM [26] of at least 98%, an Efficacy [17] of 76% and a Ki [18] of 39.1 nM. The Activity (SH-SY5Y [19]) was “inactive” and the remaining at 1 h, 2 µM [27] was at least 98%.
Work on `CN1CCC[C@H]1c1cccnc1` [NICOTINE] yielded a Ki [21] of 598 nM.
